Measured values published in the RNAGym collection of RNA variant scans (doi:10.1126/science.aae0568).
This sample holds only a part of the variants without activity.

B1: tRNA (parent)
chain: GUUCCGUUGGCGUAAUGGUAACGCGUCUCCCUCCUAAGGAGAAGACUGCGGGUUCGAGUCCCGUACGGAACG

Variants of: B1
Assay: yeast fitness relative to wild type (ratio to wild type); higher = fitter; tRNA-Arg(CCU), competitive growth, 37 C, YPD
Outline: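 Variants of the tRNA-Arg(CCU) gene, chemically synthesised with a 3% per-site mutation rate at 69 sites, were placed at the native genomic locus in Saccharomyces cerevisiae. The pooled strains were competed in YPD at 37°C for 24 hours in six parallel replicates. Gene amplicons from the start population and from each end population were read by 100-nucleotide paired-end sequencing. Darwinian fitness relative to wild type came from changes in genotype frequencies; genotypes needed ≥ 100 starting reads, and estimates < 0.5 were set to 0.5.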

With GUUCCGUUGGCGUAAUGGUAACGCGUCUCCCCCCUAAGGAGAAAACUGCGGGUUCGAGUCCCGUACGGAACG as the variant, how does the yeast fitness read?
Its yeast fitness is 1.03.

With GUUCCGUUGGCGUAAUGGUAACGCGUCUCCCCCCUAACGACAAGACUGCGGGUUCGAGUCCCGUGCGGAACG as the variant, how does the yeast fitness read?
Its yeast fitness is ≤ 0.5.

With GUUCCGUUGGCGUAAUGGUAACGCGUCUCCCCCAUAUGGAGAAGAUUGCGGGUUCGAGUCCCGUACGGAACG as the variant, how does the yeast fitness read?
The yeast fitness was ≤ 0.5.

Which yeast fitness does the source give for GUUCCGUUGGCGUAAUGGUAACGCGUCUCCCCCCUAAGGAGAAGACUGCGGGUUCGAGUCCCGUACGGGACG here?
The yeast fitness was 0.882.

For GUUCCGUUGGCGUAAUGGUAACGCGUCUCCCCCCUAAGGAGAAGACUGCGGGUUCGAGUCCCGUACGGUACG, which yeast fitness is on record?
Its yeast fitness is 0.926.

With GUUCCGUUGGCGUAAUGGUAACGCGUCUCCCCCCUAAGGAGAAGAGUGCGGGUUCGAGUCCCGUACGGAACG as the variant, how does the yeast fitness read?
Its yeast fitness is 0.865.

With GUUCCGUUGGCGUAAUGGUAACGCGUCUCCCCGCUAGGGAGAAGACUGCGGAUUUGAGUCCCGUUCGGAACG as the variant, how does the yeast fitness read?
Its yeast fitness is 0.555.

Which yeast fitness does the source give for GUUCCGUUGGCGUAAUGGUAACGCGUCUCCCCCCUAAGGAGAAGACUGCGGGUUCGAGUCUCGUACGAAACG here?
The yeast fitness was 0.586.

With GUUCCGUUGGCGUAAUGGUAACGCGUCUCCCCCCUAAGGAGAAGACUGCGGGUUCGAGUGCCGUAUGGAUCG as the variant, how does the yeast fitness read?
Its yeast fitness is ≤ 0.5.

Which yeast fitness does the source give for GUUCCGUUGGCGUAAUGGUAACGCGUCUCCCCCCUAAGGAGAAGACUGCGGGUUCGAGUACCGUACGGAACG here?
Its yeast fitness is 0.645.

With GUUCCGUUGGCGUAAUGGUAACGCGUCUCCCCCCUAAGGAGAAGACUGCGGGUUCGAGUUCCGUACGGAACG as the variant, how does the yeast fitness read?
Its yeast fitness is 0.642.

With GUUCCGUUGGCGUAAUGGUAACGCGUCUCCCCCCUAAGGAGAAGACUGCGGGUUCGAGUCCCGUAGGGAUCG as the variant, how does the yeast fitness read?
The yeast fitness was 0.811.

For GUUCCGUUGGCGUAAUGGUAACGCGUCUCCCCCCUAAGGAGAAGACUGCGGGUUUGGGUCCCGUACGGAACG, which yeast fitness is on record?
The yeast fitness was 0.555.

Which yeast fitness does the source give for GUUCCGUUGGCGUAAUGGUAACGCGUCUCCCCCCUAAGGAGAAGACUGCGGGUUCGAGUCGCGUACGGAACG here?
The yeast fitness was 0.702.

Which yeast fitness does the source give for GUUCCGUUGGCGUAAUGGUAACGCGUCUCCCCCCUAAGGAGAAGACUGCGGGUUCGAGUCUCGUACGGAACG here?
Its yeast fitness is 0.987.

Which yeast fitness does the source give for GUUCCGUUGGCGUAAUGGUAACGCGUCUCCCCUCUAAGGAGAAGACUGCGGGUUCGAGUCCCGUACGGAGCG here?
Its yeast fitness is 0.681.

For GUUCCGUUGGCGUAAUGGUAACGCGUCUCCCCUCUAAGGAGUAGACUGCGGGUUCGAGUCCCGUACGGAACG, which yeast fitness is on record?
The yeast fitness was 0.66.

With GUUCCGUUGGCGUAAUGGUAACGCGUCUCCCCCCUAAGGAGAAGACUGCGGGUUCGAGUCCCGUACGGAGCG as the variant, how does the yeast fitness read?
The yeast fitness was 0.942.

Which yeast fitness does the source give for GUUCCGUUGGCGUAAUGGUAACGCGUCUCCCCCAUAAGGAGAAGACUGCGGGUUCGAGUCCCGUACGGAACG here?
The yeast fitness was 0.729.

With GUUCCGUUGGCGUAAUGGUAACGCGUCUCCCCCCUAAGGAGAAGACUGCAGGUUCGAGUCCCGUACGGAACG as the variant, how does the yeast fitness read?
Its yeast fitness is 1.02.

Which yeast fitness does the source give for GUUCCGUUGGCGUAAUGGUAACGCGUCUCCCCCCUAAGGAGAAGACUGCGGCUUCGAGUCCCGUACAGCACG here?
Its yeast fitness is ≤ 0.5.

For GUUCCGUUGGCGUAAUGGUAACGCGUCUCCCCCCUAAGGAGAAGACUGCGGGUUCGAGUCCUGUACGGCACG, which yeast fitness is on record?
Its yeast fitness is 1.15.

For GUUCCGUUGGCGUAAUGGUAACGCGUCUCCCCCUUAAGGAGAAGUCUGCGGGUUCGAGUCCCGUACGGAUCG, which yeast fitness is on record?
Its yeast fitness is 0.826.

Which yeast fitness does the source give for GUUCCGUUGGCGUAAUGGUAACGCGUCUCCCCCCUAAGGAGAAGACUGCGGGAUCGAGUCCCGUACGGAACG here?
The yeast fitness was 0.691.

For GUUCCGUUGGCGUAAUGGUAACGCGUCUCCCCCCUAAGGAGAAGACUGCGGGCUCGAGUCCCGUACGGAACG, which yeast fitness is on record?
Its yeast fitness is 0.766.

With GUUCCGUUGGCGUAAUGGUAACGCGUCUCCCCCCUAAGCAGAAGACUGCGGGUUCGAGUCCCGUACCGAACG as the variant, how does the yeast fitness read?
The yeast fitness was ≤ 0.5.

Which yeast fitness does the source give for GUUCCGUUGGCGUAAUGGUAACGCGUCUCCCCCCUAAGGAGAAGACUGCGGGUUUGAGUCCCGUACGGUACG here?
Its yeast fitness is 0.55.

For GUUCCGUUGGCGUAAUGGUAACGCGUCUCCCCCCUAAGGAGAAGACUGCGGGUUCGAGUCCUGUAGGGAACG, which yeast fitness is on record?
The yeast fitness was ≤ 0.5.

Which yeast fitness does the source give for GUUCCGUUGGCGUAAUGGUAACGCGUCUCCCCCCUAAGGAGAAGACUGCGCGUUCGAGUCUCGUACGGAACG here?
Its yeast fitness is ≤ 0.5.

Which yeast fitness does the source give for GUUCCGUUGGCGUAAUGGUAACGCGUCUCCCCCCUAAGGAGAAGAGUGCGGGUUCCAGUCCCGUACGGAACG here?
The yeast fitness was ≤ 0.5.

With GUUCCGUUGGCGUAAUGGUAACGCGUCUCCCCCCUAAGGAGAAGACUGCGGGUUCGAGUGCGGUACGGAACG as the variant, how does the yeast fitness read?
The yeast fitness was ≤ 0.5.

With GUUCCGUUGGCGUAAUGGUAACGCGUCUCCCCCCUAAGCAGAAGACUGCGGGUUCGAGUCUCGUACGGAACG as the variant, how does the yeast fitness read?
Its yeast fitness is ≤ 0.5.

For GUUCCGUUGGCGUAAUGGUAACGCGUCUCCCCCCUAAGGAGAAGAGUGCGGGUUCGAGUCGCGUACGGAACG, which yeast fitness is on record?
The yeast fitness was 0.587.

With GUUCCGUUGGCGUAAUGGUAACGCGUCUCCCCCCUAAGGAGAAGACUGCGGGUUCGUGUCCCGUACGGACCG as the variant, how does the yeast fitness read?
The yeast fitness was ≤ 0.5.

With GUUCCGUUGGCGUAAUGGUAACGCGUCUCCCCCCUAAGGAGAAGACUGUGGGUUCGAGUCCCGUACGGAACG as the variant, how does the yeast fitness read?
The yeast fitness was 0.971.

For GUUCCGUUGGCGUAAUGGUAACGCGUCUCCCCCUCAAGGAGAAGGCUGCGGGUACGAGUCCCGUACGGAACG, which yeast fitness is on record?
Its yeast fitness is ≤ 0.5.

Which yeast fitness does the source give for GUUCCGUUGGCGUAAUGGUAACGCGUCUCCCCCCUAAGGAGAAGACUGCGGGUUUGAGUCCCGUACAGAACG here?
Its yeast fitness is ≤ 0.5.

Which yeast fitness does the source give for GUUCCGUUGGCGUAAUGGUAACGCGUCUCCCCCCUAAGGAGAAGAGUGCGGGUUCGAGUCCCGUGCGGAACG here?
Its yeast fitness is 0.917.
